In ChEMBL document CHEMBL1126202, “Dual-action penems and carbapenems” (J Med Chem, 1992):

What was measured:
[1] = system: Escherichia coli; assay: Minimum inhibitory concentration of the Penicillin G binding to Escherichia coli UB1005 PBPs.
[2] = system: Staphylococcus aureus; assay: Minimum inhibitory concentration to the Penicillin G binding to Staphylococcus aureus ATCC 29213 Penicillin binding protein
[3] = system: Klebsiella pneumoniae; assay: In vitro antibacterial activity against Klebsiella pneumoniae A; type: functional
In short: (§1)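 MIC was determined by agar dilution on Mueller-Hinton agar. Serial 2-fold aqueous dilutions were diluted 10-fold in agar to give final concentrations of 128 to 0.0156 μg/mL. Plates were inoculated by Steers replicator with overnight broth cultures diluted 100-fold.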

[4] = system: Proteus vulgaris; assay: In vitro antibacterial activity against Proteus vulgaris ATCC 6380 (constitutive beta-lactamase producer); type: functional
In short: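 Proteus MICs were determined by agar dilution on Mueller-Hinton agar containing 3% agar. Plates were replicator-inoculated with 100-fold-diluted overnight broth cultures.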

[5] = system: Serratia marcescens; assay: In vitro antibacterial activity against Serratia marcescens SM (constitutive beta-lactamase producer); type: functional; in short: as §1
[6] = system: Escherichia coli; assay: Minimum inhibitory concentration inhibiting [14C]- Penicillin G binding to Escherichia coli UB1005 PBPs.
[7] = system: Penicillin-binding protein 3 FtsI (Escherichia coli K-12); assay: Concentration inhibiting [14C]- Penicillin G binding to Escherichia coli UB1005 PBP3 (penicillin binding protein) 60 kDa
[8] = Stability in pH 7.4 phosphate buffer at 37 degree C.; type: physicochemical
In short: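 Compounds were held in pH 7.4 phosphate buffer at 37 °C and monitored by reverse-phase HPLC on a PRP-1 column with UV detection at 275–286 nm. The mobile phase was 0.01 M tetradecyltrimethylammonium bromide in pH 8.2 phosphate/acetonitrile. Product-peak decline was followed to at least 50%, and half-life was taken from semilogarithmic plots.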

[9] = system: Pseudomonas aeruginosa; assay: In vitro antibacterial activity against Ps. aeruginosa 18SH (constitutive beta-lactamase producer); type: functional; in short: as §1
[10] = system: Escherichia coli; assay: Minimum inhibitory concentration inhibiting [14C]- Penicillin G binding to Escherichia coli UB1005 PBPs
[11] = biological target: T1, Penicillin-binding protein 1 (Staphylococcus aureus (strain COL)) (UniProt F4NA86); assay: Concentration inhibiting [14C]- Penicillin G binding to Staphylococcus aureus ATCC 29213 Penicillin binding protein 1 87 kDa
T1 sequence (whole entry): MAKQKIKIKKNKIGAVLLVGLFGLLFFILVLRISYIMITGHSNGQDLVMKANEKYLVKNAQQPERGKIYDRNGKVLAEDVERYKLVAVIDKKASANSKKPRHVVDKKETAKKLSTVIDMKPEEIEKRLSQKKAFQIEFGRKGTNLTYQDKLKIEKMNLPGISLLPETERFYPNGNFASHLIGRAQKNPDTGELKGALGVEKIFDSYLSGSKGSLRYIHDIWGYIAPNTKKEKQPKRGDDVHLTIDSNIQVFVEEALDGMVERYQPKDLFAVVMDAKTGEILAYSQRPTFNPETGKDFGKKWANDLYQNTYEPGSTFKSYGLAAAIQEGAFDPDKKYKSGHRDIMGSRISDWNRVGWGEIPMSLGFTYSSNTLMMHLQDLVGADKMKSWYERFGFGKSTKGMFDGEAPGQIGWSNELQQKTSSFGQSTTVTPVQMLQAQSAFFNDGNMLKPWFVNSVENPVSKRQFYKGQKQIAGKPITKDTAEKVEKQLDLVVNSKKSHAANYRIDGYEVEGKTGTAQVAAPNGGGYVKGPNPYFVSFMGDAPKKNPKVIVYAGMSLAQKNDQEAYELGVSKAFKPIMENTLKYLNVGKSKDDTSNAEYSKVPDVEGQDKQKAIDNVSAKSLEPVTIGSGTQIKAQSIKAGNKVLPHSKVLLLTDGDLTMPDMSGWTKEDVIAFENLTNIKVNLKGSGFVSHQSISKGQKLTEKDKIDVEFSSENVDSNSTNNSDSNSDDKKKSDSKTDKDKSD

For C[C@@H](O)[C@H]1C(=O)N2C(C(=O)[O-])=C(COC(=O)N3CCN(c4cc5c(cc4F)c(=O)c(C(=O)O)cn5C4CC4)CC3)S[C@H]12.[Na+], the MIC [1] was 4 µg/mL and the MIC [2] was 0.25 µg/mL.

Work on C[C@@H](O)[C@H]1C(=O)N2C(C(=O)[O-])=C(CO)S[C@H]12.[Na+] yielded an MIC [3] of 4 µg/mL, an MIC [4] of 8 µg/mL and an MIC [5] of 8 µg/mL. For the same molecule, the MIC [6] was 4 µg/mL.

For C[C@@H](O)[C@H]1C(=O)N2C(C(=O)[O-])=C(COC(=O)c3cn(CCF)c4c(F)c(N5CCN(C)CC5)c(F)cc4c3=O)S[C@H]12.[Na+], the IC90 [7] was 30 µg/mL, the half-life [8] was 52 h and the MIC [9] was 4 µg/mL. The MIC [10] was 2 µg/mL and the IC90 [11] was 0.5 µg/mL.
